{"data": "Measured values of several laboratories", "target": "Serine/threonine-protein kinase NIM1 (NIM1K, Homo sapiens, UniProt Q8IY84)", "note": "Lines come from different studies, so protocols differ."}
{"Compound": "COc1ncc2cc3ccccc3nc2c1C#N", "observed": "cell-free assay", "technique": "competition with immobilised ligand", "tested at": "5 µM", "remaining binding": "89%"}
{"Compound": "COc1cccc(CNC(=O)c2nc3scc(COCc4ccc(C(=O)O)cc4)c3c(=O)[nH]2)c1", "observed": "cell-free assay", "technique": "competition with immobilised ligand", "tested at": "1 µM", "remaining binding": "100%"}
{"Compound": "O=C(c1ccc(Nc2ncc(Cl)c(-c3cc4ccccc4s3)n2)cc1)N1CCC(N2CCCC2)CC1", "observed": "binding", "technique": "competition with immobilised ligand", "tested at": "1 µM", "remaining binding": "20%"}
{"Compound": "FC(F)(F)Oc1cccc(-c2cnc3ccc(-c4ccncc4)nn23)c1", "observed": "cell-free assay", "technique": "competition with immobilised ligand", "tested at": "5 µM", "remaining binding": "87%"}
{"Compound": "CN(c1nccc(-c2cnn3ncccc23)n1)C1CC1", "observed": "binding", "tested at": "1 µM", "remaining binding": "100%"}
{"Compound": "CNC(=O)[C@@H]1CC[C@@H](n2c(-c3ccc4cnccc4c3)nc3ccc(C(=O)NCc4cccc(C(N)=O)c4)cc32)C1", "observed": "binding", "technique": "competition with immobilised ligand", "tested at": "1 µM", "remaining binding": "100%"}
{"Compound": "C=CC(=O)N1CCC(C(=O)NCC(=O)N2CCN(c3nc(-c4cnc(N)nc4C(F)F)nc(N4CCOCC4)n3)CC2)CC1", "observed": "binding", "technique": "competition with immobilised ligand", "tested at": "1 µM", "remaining binding": "100%"}
{"Compound": "CN(C)c1nccc(-c2cnc3ncccn23)n1", "observed": "binding", "tested at": "1 µM", "remaining binding": "67%"}
{"Compound": "CCC(=O)N[C@H]1CC[C@@H](C(=O)N(C)c2ccc(-c3nc4ccccc4o3)cc2)C1", "observed": "cell-free assay", "technique": "competition with immobilised ligand", "tested at": "1 µM", "remaining binding": "88%"}
{"Compound": "c1cnn2ncc(-c3ccnc(N4CCC45COC5)n3)c2c1", "observed": "binding", "tested at": "1 µM", "remaining binding": "61%"}
{"Compound": "Cc1cc(-n2nc(Cc3cc(F)cc(C(F)(F)F)c3)nc2C)ccc1C(N)=O", "observed": "cell-free assay", "technique": "competition with immobilised ligand", "tested at": "1 µM", "remaining binding": "100%"}
{"Compound": "CN(CCCC(F)(F)F)c1nccc(-c2cnn3ncccc23)n1", "observed": "binding", "tested at": "1 µM", "remaining binding": "100%"}
{"Compound": "CS(=O)(=O)NCC[C@H](NC(=O)c1cncc2c1cnn2-c1ccc(F)cc1)c1ccnc(S(C)(=O)=O)c1", "observed": "cell-free assay", "technique": "competition with immobilised ligand", "tested at": "1 µM", "remaining binding": "100%"}
{"Compound": "C[C@@H]1CCN(c2nccc(-c3cnn4ncccc34)n2)C1", "observed": "binding", "tested at": "1 µM", "remaining binding": "87%"}
{"Compound": "COc1cnc(Nc2cccc(S(N)(=O)=O)c2)nc1N1CCN(c2ccccc2)CC1", "observed": "binding", "technique": "competition with immobilised ligand", "tested at": "1 µM", "remaining binding": "71%"}
{"Compound": "CS(=O)(=O)c1cc(C2(NC(=O)c3cncc4c3cnn4-c3ccc(F)cc3)CC2)ccn1", "observed": "cell-free assay", "technique": "competition with immobilised ligand", "tested at": "1 µM", "remaining binding": "56%"}
{"Compound": "CC1CCCN1c1nccc(-c2cnn3ncccc23)n1 (stereo not shown)", "observed": "binding", "tested at": "1 µM", "remaining binding": "95%"}
{"Compound": "O=C(Nc1c[nH]nc1C(=O)NC1CCNCC1)c1cc(F)cc(F)c1", "observed": "binding", "technique": "competition with immobilised ligand", "tested at": "1 µM", "remaining binding": "100%"}
{"Compound": "O=C(c1ccc(Nc2nccc(-c3cc4ccccc4s3)n2)cc1)N1CCC(N2CCCC2)CC1", "observed": "binding", "technique": "competition with immobilised ligand", "tested at": "1 µM", "remaining binding": "80%"}
{"Compound": "COc1ccc2c(c1)O[C@H](c1ccc(OC)c(OC)c1)C[C@@H]2NC(=O)C1(c2ccc3c(c2)OC(F)(F)O3)CC1", "observed": "cell-free assay", "technique": "competition with immobilised ligand", "tested at": "1 µM", "remaining binding": "84%"}
{"Compound": "COc1ccnn2ncc(-c3ccnc(N(C)C)n3)c12", "observed": "binding", "tested at": "1 µM", "remaining binding": "100%"}
{"Compound": "O=C(NCCCN1CCOCC1)c1ccc(Nc2ncc(Cl)c(-c3ccc(Cl)s3)n2)cc1", "observed": "binding", "technique": "competition with immobilised ligand", "tested at": "1 µM", "remaining binding": "20%"}
